Reference: ChEMBL document CHEMBL5032506, “Identification of Transthyretin Tetramer Kinetic Stabilizers That Are Capable of Inhibiting the Retinol-Dependent Retinol Binding Protein 4-Transthyretin Interaction: Potential Novel Therapeutics for Macular Degeneration, Transthyretin Amyloidosis, and Their Common Age-Related Comorbidities” (J Med Chem, 2021)
The source made the active and inactive calls. The rule behind the calls is not given here.

Legend:
[1] = tested on: Mus musculus; experiment: Reduction in serum RBP4 level in mouse measured at 25 mg/kg, po after 6 hrs; format: functional
How it was run: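 Balb/c mice given a single oral dose, 25 mg/kg, in 0.9% NaCl/2% Tween 80, with a vehicle group. […] Three to eight mice per group; mean ± SD.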

[2] = biological target: Retinol-binding protein 4 (Homo sapiens, UniProt P02753); experiment: Displacement of [3H]-all trans retinol from human urine biotinylated RBP4 incubated for 16 hrs measured by Scintillation Proximity Assay
[3] = biological target: CYP2D6 (Homo sapiens, UniProt P10635); experiment: Inhibition of CYP2D6 (unknown origin) at 10 uM relative to control; format: ADME
[4] = biological target: CYP3A4 (Homo sapiens, UniProt P08684); experiment: (§1) Inhibition of CYP3A4 (unknown origin) at 10 uM relative to control; format: ADME
[5] = biological target: CYP2C9 (Homo sapiens, UniProt P11712); experiment: Inhibition of CYP2C9 (unknown origin) at 10 uM relative to control; format: ADME
[6] = biological target: CYP2C19 (Homo sapiens, UniProt P33261); experiment: (§2) Inhibition of CYP2C19 (unknown origin) at 10 uM relative to control; format: ADME
[7] = Solubility of the compound at pH 7.4 in PBS; format: physicochemical
How it was run: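 Kinetic solubility in PBS, pH 7.4. Values above 200 μM are capped at the top assay concentration, 200 μM.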

[8] = biological target: T1, Transthyretin (Homo sapiens, UniProt P02766); experiment: Binding affinity to human plasma TTR tetramer assessed as displacement of diclofenac-coupled FITC by fluorescence polarization assay; format: cell-free
[9] = Disruption of retional-induced bacterially expressed MBP-tagged RBP4-TTR (unknown origin) protein-protein interaction measured by d2 dye based HTFR assay; design: species or system Homo sapiens
[10] = tested on: Mus musculus; experiment: Effect of TTR level in po dosed mouse serum; format: functional, organism-based
[11] = biological target: T1, Transthyretin; experiment: Stabilization of human plasma TTR assessed as inhibition of formation of high molecular weight forms of TTR with acetate buffer at pH 4 by measured at 50 uM after 72 hrs by acid-induced aggregation assay; format: cell-free
[12] = biological target: T1, Transthyretin; experiment: Stabilization of human plasma TTR assessed as supression of low pH mediated TTR aggregate formation at 50 uM using pH 4 buffer; format: cell-free
[13] = tested on: Mus musculus; experiment: Reduction in serum RBP4 level in mouse measured at 25 mg/kg, po after 2 hrs
[14] = biological target: T1, Transthyretin; experiment: Stabilization of human plasma TTR assessed as supression of low pH mediated TTR aggregate formation at 50 uM using pH 4.0 buffer
[15] = tested on: Mus musculus; experiment: Reduction in serum RBP4 level in mouse measured at 25 mg/kg, po after 1 hr
[16] = biological target: T1, Transthyretin; experiment: Stabilization of human plasma TTR assessed as increase in dimer band intensity at 50 uM measured after 72 hrs by Western blotting analysis; format: cell-free
[17] = Cmax in male CD-1 mouse at 5 mg/kg, po; format: ADME, organism-based; design: route oral, dose 5 mg/kg; conditions: in vivo
How it was run: (§3)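 Groups of three drug-naive adult male CD-1 mice; IV dose 2 mg/kg in 3% dimethylacetamide/45% PEG300/12% ethanol/40% sterile water; PO dose 5 mg/kg in 2% Tween 80 in 0.9% saline. Compound measured in blood; AUC_last to last quantifiable time point, AUC_INF extrapolated to infinity; Cmax is maximum observed blood concentration. Mean (SD).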

[18] = AUClast in male CD-1 mouse at 5 mg/kg, po; format: ADME, organism-based; design: time 0 - last, route oral, dose 5 mg/kg; conditions: in vivo; how it was run: as §3
[19] = Half life in male CD-1 mouse at 5mg/kg, po; format: ADME, organism-based; conditions: in vivo
How it was run: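 Adult male CD-1 mice, drug naïve, three per group; single 5 mg/kg oral dose in 2% Tween 80 in 0.9% saline. Blood compound levels followed over time; apparent terminal-phase half-life reported as mean (SD).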

[20] = Plasma protein binding in human; format: ADME, cell-free
[21] = tested on: Mus musculus; experiment: Reduction in serum RBP4 level in mouse measured at 25 mg/kg, po administered as single dose measured after 2 hrs; format: functional
[22] = AUC (infinity) in male CD-1 mouse at 5 mg/kg, po; format: ADME, organism-based; design: time infinity, route oral, dose 5 mg/kg; conditions: in vivo; how it was run: as §3
[23] = biological target: Voltage-gated inwardly rectifying potassium channel KCNH2 (Homo sapiens, UniProt Q12809); experiment: Inhibition of human ERG
[24] = AUC in male CD-1 mouse at 2 mg/kg, iv; format: ADME, organism-based; design: dose 2 mg/kg; conditions: in vivo; how it was run: as §3
[25] = in vivo; conditions: male, CD-1, mouse, iv, 2 mg/kg
[26] = Volume of distribution at steady state in male CD-1 mouse at 2 mg/kg, iv; format: ADME, organism-based; conditions: in vivo, read-out: Vdss
How it was run: (§4)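 Adult male CD-1 mice, drug naïve, three per group; single 2 mg/kg IV bolus in 3% dimethylacetamide/45% PEG300/12% ethanol/40% sterile water. Compound measured in blood over time. CL is total body clearance, t1/2 is the terminal elimination phase half-life, Vss is volume of distribution at steady state. Reported as mean (SD).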

[27] = AUClast in male CD-1 mouse at 2 mg/kg, iv; format: ADME, organism-based; design: route intravenous, time 0 - last, dose 2 mg/kg; conditions: in vivo; how it was run: as §3
[28] = Clearance in male CD-1 mouse at 2 mg/kg, iv; format: ADME, organism-based; conditions: in vivo; how it was run: as §4
[29] = Microsomal stability in mouse liver microsomes assessed as parent compound remaining measured after 30 min; format: ADME, Microsome; conditions: 0.5 h
[30] = Half life in male CD-1 mouse at 2 mg/kg, iv; format: ADME, organism-based; conditions: in vivo; how it was run: as §4
[31] = biological target: T2, Peroxisome proliferator-activated receptor gamma (Homo sapiens, UniProt P37231); experiment: Activity at PPARgamma (unknown origin)
T2 sequence (P37231 whole entry): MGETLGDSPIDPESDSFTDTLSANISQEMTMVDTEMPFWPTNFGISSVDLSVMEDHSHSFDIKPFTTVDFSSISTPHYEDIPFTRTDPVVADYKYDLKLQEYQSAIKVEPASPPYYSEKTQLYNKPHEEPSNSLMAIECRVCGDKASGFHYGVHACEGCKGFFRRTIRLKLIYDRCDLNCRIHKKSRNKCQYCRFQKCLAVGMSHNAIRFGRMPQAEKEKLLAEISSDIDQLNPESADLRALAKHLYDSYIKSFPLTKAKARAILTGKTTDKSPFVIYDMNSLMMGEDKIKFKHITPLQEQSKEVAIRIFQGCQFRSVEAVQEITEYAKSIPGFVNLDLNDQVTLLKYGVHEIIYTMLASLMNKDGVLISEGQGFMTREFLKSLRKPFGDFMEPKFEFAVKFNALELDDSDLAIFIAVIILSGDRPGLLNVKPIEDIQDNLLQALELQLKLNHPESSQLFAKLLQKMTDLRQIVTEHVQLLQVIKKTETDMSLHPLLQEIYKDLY

[32] = biological target: Cytochrome P450 3A4 (Homo sapiens, UniProt P08684); experiment: as §1; format: ADME; conditions: 10 µM
[33] = Microsomal stability in human liver microsomes assessed as parent compound remaining measured after 30 min; format: ADME, Microsome; conditions: 0.5 h
[34] = Microsomal stability in human liver microsomes assessed as intrinsic clearance; format: ADME, Microsome
[35] = Plasma protein binding in rat; format: ADME, cell-free
[36] = biological target: Cytochrome P450 2C19 (Homo sapiens, UniProt P33261); experiment: as §2; format: ADME; conditions: 10 µM
[37] = Microsomal stability in rat liver microsomes assessed as parent compound remaining measured after 30 min; format: ADME, Microsome; conditions: 0.5 h

Chain of CYP2C19 (P33261 whole entry): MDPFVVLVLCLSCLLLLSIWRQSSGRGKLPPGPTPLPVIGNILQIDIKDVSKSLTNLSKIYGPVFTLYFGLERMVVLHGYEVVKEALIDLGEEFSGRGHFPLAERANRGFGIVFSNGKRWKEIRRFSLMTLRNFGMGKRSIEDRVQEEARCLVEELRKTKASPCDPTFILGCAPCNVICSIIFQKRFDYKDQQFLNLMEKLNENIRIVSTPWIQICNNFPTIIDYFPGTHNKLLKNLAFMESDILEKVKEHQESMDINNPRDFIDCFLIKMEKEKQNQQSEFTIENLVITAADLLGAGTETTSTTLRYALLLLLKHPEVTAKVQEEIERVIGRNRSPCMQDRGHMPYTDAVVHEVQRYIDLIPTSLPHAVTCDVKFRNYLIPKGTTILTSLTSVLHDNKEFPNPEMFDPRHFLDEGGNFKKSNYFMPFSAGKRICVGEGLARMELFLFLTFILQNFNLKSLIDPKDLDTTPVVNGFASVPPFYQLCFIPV
Chain of Cytochrome P450 3A4 (P08684 whole entry): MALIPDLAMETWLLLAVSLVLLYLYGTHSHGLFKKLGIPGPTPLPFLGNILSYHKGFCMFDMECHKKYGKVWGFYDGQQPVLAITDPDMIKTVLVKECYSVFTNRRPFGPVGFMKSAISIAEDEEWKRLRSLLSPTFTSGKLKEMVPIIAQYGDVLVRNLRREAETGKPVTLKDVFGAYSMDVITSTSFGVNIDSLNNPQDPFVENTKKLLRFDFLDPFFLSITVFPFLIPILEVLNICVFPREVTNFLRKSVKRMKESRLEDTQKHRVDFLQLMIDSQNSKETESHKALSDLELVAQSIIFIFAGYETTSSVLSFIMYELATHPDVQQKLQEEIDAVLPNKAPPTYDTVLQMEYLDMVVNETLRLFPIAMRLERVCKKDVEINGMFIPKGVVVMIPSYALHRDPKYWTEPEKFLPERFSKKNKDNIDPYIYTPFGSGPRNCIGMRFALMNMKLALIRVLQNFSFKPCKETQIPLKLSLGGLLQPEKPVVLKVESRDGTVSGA
Chain of CYP2D6 (P10635 whole entry): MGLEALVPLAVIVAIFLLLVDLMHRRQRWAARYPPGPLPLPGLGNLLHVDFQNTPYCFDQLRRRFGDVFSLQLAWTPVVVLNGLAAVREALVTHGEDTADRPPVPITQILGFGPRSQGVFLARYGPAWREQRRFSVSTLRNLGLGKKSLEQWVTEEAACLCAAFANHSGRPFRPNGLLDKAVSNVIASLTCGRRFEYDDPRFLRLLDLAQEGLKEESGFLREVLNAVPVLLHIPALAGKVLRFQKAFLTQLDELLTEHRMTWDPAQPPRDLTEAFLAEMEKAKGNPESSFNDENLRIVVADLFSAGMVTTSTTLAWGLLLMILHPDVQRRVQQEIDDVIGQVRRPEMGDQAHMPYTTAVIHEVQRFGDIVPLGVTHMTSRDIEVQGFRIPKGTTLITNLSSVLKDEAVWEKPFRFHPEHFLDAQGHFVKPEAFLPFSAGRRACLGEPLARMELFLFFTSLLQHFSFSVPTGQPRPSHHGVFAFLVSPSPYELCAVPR
Chain of CYP2C9 (P11712 whole entry): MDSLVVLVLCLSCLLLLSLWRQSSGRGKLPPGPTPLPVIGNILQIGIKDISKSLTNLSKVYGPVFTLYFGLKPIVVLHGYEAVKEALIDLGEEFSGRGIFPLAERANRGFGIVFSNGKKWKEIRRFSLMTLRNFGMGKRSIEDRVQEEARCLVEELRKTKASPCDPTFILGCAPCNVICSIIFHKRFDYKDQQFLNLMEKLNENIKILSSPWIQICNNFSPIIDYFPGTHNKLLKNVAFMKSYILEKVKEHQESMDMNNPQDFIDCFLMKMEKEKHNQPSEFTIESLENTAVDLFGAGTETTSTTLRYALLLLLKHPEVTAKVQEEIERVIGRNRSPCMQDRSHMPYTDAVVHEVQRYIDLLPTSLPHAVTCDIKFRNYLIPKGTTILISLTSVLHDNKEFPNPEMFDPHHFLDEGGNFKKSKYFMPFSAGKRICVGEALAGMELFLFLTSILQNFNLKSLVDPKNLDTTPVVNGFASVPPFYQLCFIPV
Chain of Cytochrome P450 2C19 (P33261 whole entry): as the sequence (P33261 whole entry) above
Chain of CYP3A4 (P08684 whole entry): as the sequence (P08684 whole entry) above
Chain of Voltage-gated inwardly rectifying potassium channel KCNH2 (Q12809 whole entry): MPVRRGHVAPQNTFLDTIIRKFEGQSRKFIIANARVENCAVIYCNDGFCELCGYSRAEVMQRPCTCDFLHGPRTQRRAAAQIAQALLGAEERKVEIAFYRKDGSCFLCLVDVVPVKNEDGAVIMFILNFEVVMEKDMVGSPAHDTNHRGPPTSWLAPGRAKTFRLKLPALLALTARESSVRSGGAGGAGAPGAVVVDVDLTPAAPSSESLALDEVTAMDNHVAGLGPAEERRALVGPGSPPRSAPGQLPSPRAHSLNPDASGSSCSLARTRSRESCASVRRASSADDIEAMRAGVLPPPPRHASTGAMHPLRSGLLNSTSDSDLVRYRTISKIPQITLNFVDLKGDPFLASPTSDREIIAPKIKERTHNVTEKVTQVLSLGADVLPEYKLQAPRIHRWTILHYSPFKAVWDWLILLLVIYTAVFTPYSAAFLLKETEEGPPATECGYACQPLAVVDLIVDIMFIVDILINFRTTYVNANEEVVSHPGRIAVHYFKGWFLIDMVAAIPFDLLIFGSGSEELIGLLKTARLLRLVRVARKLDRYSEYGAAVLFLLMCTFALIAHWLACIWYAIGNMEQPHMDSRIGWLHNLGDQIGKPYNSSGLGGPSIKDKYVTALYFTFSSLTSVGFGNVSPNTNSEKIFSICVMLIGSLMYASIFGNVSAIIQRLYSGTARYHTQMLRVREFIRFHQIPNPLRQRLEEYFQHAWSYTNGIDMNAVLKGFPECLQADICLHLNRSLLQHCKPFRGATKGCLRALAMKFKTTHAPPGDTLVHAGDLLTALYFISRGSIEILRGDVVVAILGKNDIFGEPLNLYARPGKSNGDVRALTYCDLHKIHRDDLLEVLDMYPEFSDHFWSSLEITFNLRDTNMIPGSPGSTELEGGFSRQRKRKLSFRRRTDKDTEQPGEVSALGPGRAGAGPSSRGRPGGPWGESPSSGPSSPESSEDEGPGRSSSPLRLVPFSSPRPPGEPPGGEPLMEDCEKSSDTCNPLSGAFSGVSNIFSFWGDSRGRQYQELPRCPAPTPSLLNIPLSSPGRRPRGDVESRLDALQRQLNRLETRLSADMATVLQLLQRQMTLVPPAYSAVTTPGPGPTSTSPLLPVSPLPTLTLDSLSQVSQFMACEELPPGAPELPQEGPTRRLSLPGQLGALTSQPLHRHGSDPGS

## Cc1n[nH]c(C)c1N1CCN(c2cc(C(=O)O)ccc2F)CC1 [listing 1 of 3 here]
[1]
  inhibition in vivo at 25 mg/kg: 81%

## Cc1n[nH]c(C)c1CCCOc1cc(C(=O)O)ccc1F [ACORAMIDIS]
[2]
  IC50: > 30 µM

## Cc1n[nH]c(C)c1N1CCN(c2cc(C(N)=O)ccc2F)CC1
[2]
  IC50: > 3 µM

## Cc1ccc(C(=O)O)cc1N1CCN(c2c(C)n[nH]c2C)CC1
[3]
  inhibition at 10 µM: 7.34%
[4]
  inhibition at 10 µM: -5.2%
[5]
  inhibition at 10 µM: 56.2%
[6]
  inhibition at 10 µM: 0.06%
[2]
  IC50: > 3 µM
[7]
  solubility kinetic: ≥ 200 µM

## Cc1n[nH]c(C)c1N1CCN(c2cc(F)cc(C(=O)O)c2)CC1
[2]
  IC50: > 3 µM

## Cc1n[nH]c(C)c1N1CC2(CN(c3cc(C(=O)O)ccc3F)C2)C1
[8]
  IC50: > 30 µM
[2]
  IC50: > 3 µM

## Cc1n[nH]c(C)c1N1C[C@H]2CN(c3cc(C(=O)O)ccc3F)C[C@H]2C1
[8]
  IC50: 2.82 µM
[2]
  IC50: > 3 µM

## Cc1n[nH]c(C)c1N1CCN(c2cc(C(=O)O)ccc2I)CC1
[9]
  IC50: 2.65 µM
[8]
  IC50: 0.19 µM

## Cc1n[nH]c(C)c1N1CCN(c2cc(C(=O)O)ccc2F)CC1 [listing 2 of 3 here]
[10]
  Activity: inactive
[11]
  Activity: Active
[12]
  Activity: Active
[13]
  inhibition: Active
[14]
  Activity: Active
[15]
  inhibition: Active
[16]
  Activity: Active

## Cc1n[nH]c(C)c1N1CCC2(CCN(c3cc(C(=O)O)ccc3F)C2)C1 (racemic)
[8]
  IC50: 1.08 µM
[2]
  IC50: > 3 µM

## Cc1n[nH]c(C)c1N1CCN(c2cc(C(=O)O)ccc2F)CC1 [listing 3 of 3 here]
[3]
  inhibition at 10 µM: 8.1%
[17]
  Cmax: 1560 ng/mL
[18]
  AUC(0-t): 16000 ng·h/mL
[4]
  inhibition at 10 µM: -2.2%
[19]
  half-life: 5.38 h
[20]
  PPB: 83%
[21]
  inhibition in vivo at 25 mg/kg: 66%
[22]
  AUC(0-inf): 16100 ng·h/mL
[23]
  IC50: > 30 µM
[5]
  inhibition at 10 µM: 10.4%
[24]
  AUC: 6240 ng·h/mL
[25]
  C0: 1620 ng/mL
[2]
  IC50: > 3 µM
[26]
  Vd: 2.18 L/kg
[27]
  AUC(0-t): 6210 ng·h/mL
[28]
  clearance: 5.9 mL/min/kg
[29]
  Stability: 102%
[30]
  half-life: 5.08 h
[31]
  EC50: > 30 µM

## Cc1n[nH]c(C)c1N1CCN(c2cc(-c3nn[nH]n3)ccc2F)CC1
[3]
  inhibition at 10 µM: 0.8%
[32]
  inhibition (INH): 18.9%
[33]
  Stability: 71.4%
[5]
  inhibition at 10 µM: 26.3%
[6]
  inhibition at 10 µM: -4.8%
[34]
  CLH: 18.4 µL/min/mg
[2]
  IC50: > 3 µM
[35]
  PPB: 94%
[7]
  solubility kinetic: ≥ 200 µM

## Cc1n[nH]c(C)c1N1CCN(c2ccc(F)c(C(=O)O)c2)CC1
[2]
  IC50: > 3 µM

## O=C(O)c1ccc(F)c(N2CCN(c3nn[nH]n3)CC2)c1
[8]
  IC50: > 30 µM
[2]
  IC50: > 3 µM

## Cc1n[nH]c(C)c1N1CCN(c2cc(C(=O)O)ccc2Cl)CC1
[3]
  inhibition at 10 µM: 10%
[32]
  inhibition (INH): 19.5%
[5]
  inhibition at 10 µM: 25.2%
[36]
  inhibition (INH): 1.85%
[2]
  IC50: > 3 µM
[35]
  PPB: 89%
[7]
  solubility kinetic: ≥ 200 µM

## Cc1n[nH]c(C)c1N1CCN(c2cccc(C(=O)O)c2)CC1
[2]
  IC50: > 30 µM

## Cc1noc(C)c1N1CCN(c2cc(C(=O)O)ccc2F)CC1
[2]
  IC50: > 3 µM

## O=C(O)c1ccc2nc(-c3cc(Cl)cc(Cl)c3)oc2c1
[11]
  Activity: Active
[2]
  IC50: > 30 µM
[16]
  Activity: Active

## O=C(O)c1ccc(F)c(N2CCN(c3ccccc3C(F)(F)F)CC2)c1
[8]
  IC50: 1.7 µM
[2]
  IC50: > 3 µM

## Cc1n[nH]c(C)c1N1CCN(c2cc(C(=O)O)ccc2C(F)(F)F)CC1
[3]
  inhibition at 10 µM: 5.9%
[32]
  inhibition (INH): 14.8%
[20]
  PPB: 86%
[5]
  inhibition at 10 µM: 17.1%
[36]
  inhibition (INH): 2.3%
[2]
  IC50: > 3 µM
[7]
  solubility kinetic: ≥ 200 µM

## Cc1cc(F)c(N2CCN(c3c(C)n[nH]c3C)CC2)cc1C(=O)O
[3]
  inhibition at 10 µM: 9.2%
[32]
  inhibition (INH): 31.7%
[20]
  PPB: 87%
[5]
  inhibition at 10 µM: 1.1%
[6]
  inhibition at 10 µM: -3%
[2]
  IC50: > 3 µM
[37]
  Stability: 105%
[35]
  PPB: 93%
[7]
  solubility kinetic: ≥ 200 µM

## Cc1n[nH]c(C)c1N1CCN(c2cccc(C(=O)O)c2F)CC1
[2]
  IC50: > 3 µM
